Reference: ChEMBL document CHEMBL3044834, “Novel protoporphyrinogen oxidase inhibitors: 3H-pyrazolo[3,4-d][1,2,3]triazin-4-one derivatives” (J Agric Food Chem, 2008)

Test system: Amaranthus retroflexus
Assay: Herbicidal activity against Amaranthus retroflexus assessed as inhibition of fresh weed plant weight at 187.5 g/ha using pre-emergence treatment protocol
Type: functional

Row | Compound | inhibition at 187.5 g/ha [%]
1 | C#CCOc1cc(-n2nnc3c(cnn3CC=C)c2=O)c(F)cc1Cl | 21.3

Test system: Echinochloa crus-galli
Assay: Herbicidal activity against Echinochloa crus-galli (barnyard grass) assessed as inhibition of fresh weed plant weight at 750 g/ha using post-emergence treatment protocol
Type: functional
Outline: (§1)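 Test compounds made up as emulsions by dissolving in 100 µL N,N-dimethylformamide, then adding a little Tween 20 and water. For post-emergence, weed seedlings at one leaf and one stem were sprayed at the same rates as the pre-emergence test. Fresh weight was recorded 15 days after treatment and expressed as percent inhibition versus controls. All treatments were run in triplicate.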

Row | Compound | inhibition at 750 g/ha [%]
2 | C#CCOc1cc(-n2nnc3c(cnn3CC=C)c2=O)c(F)cc1Cl | 17.1

Test system: Echinochloa crus-galli
Assay: Herbicidal activity against Echinochloa crus-galli (barnyard grass) assessed as inhibition of fresh weed plant weight at 187.5 g/ha using pre-emergence treatment protocol
Type: functional
Outline: as §1

Row | Compound | inhibition at 187.5 g/ha [%]
3 | C#CCOc1cc(-n2nnc3c(cnn3CC=C)c2=O)c(F)cc1Cl | 0

Test system: Brassica rapa subsp. oleifera
Assay: Herbicidal activity against Brassica rapa subsp. oleifera assessed as inhibition of fresh weed plant weight at 375 g/ha using pre-emergence treatment protocol
Type: functional

Row | Compound | inhibition at 375 g/ha [%]
4 | C#CCOc1cc(-n2nnc3c(cnn3CC=C)c2=O)c(F)cc1Cl | 0

Test system: Brassica rapa subsp. oleifera
Assay: Herbicidal activity against Brassica rapa subsp. oleifera assessed as inhibition of fresh weed plant weight at 750 g/ha using post-emergence treatment protocol
Type: functional
Outline: as §1

Row | Compound | inhibition at 750 g/ha [%]
5 | C#CCOc1cc(-n2nnc3c(cnn3CC=C)c2=O)c(F)cc1Cl | 7.4

Test system: Amaranthus retroflexus
Assay: Herbicidal activity against Amaranthus retroflexus assessed as inhibition of fresh weed plant weight at 1500 g/ha using pre-emergence treatment protocol
Type: functional

Row | Compound | inhibition at 1500 g/ha [%]
6 | C#CCOc1cc(-n2nnc3c(cnn3CC=C)c2=O)c(F)cc1Cl | 87

Test system: Digitaria sanguinalis
Assay: Herbicidal activity against Digitaria sanguinalis (hairy crabgrass) assessed as inhibition of fresh weed plant weight at 1500 g/ha using post-emergence treatment protocol
Type: functional
Outline: as §1

Row | Compound | inhibition at 1500 g/ha [%]
7 | C#CCOc1cc(-n2nnc3c(cnn3CC=C)c2=O)c(F)cc1Cl | 41.3

Test system: Digitaria sanguinalis
Assay: Herbicidal activity against Digitaria sanguinalis (hairy crabgrass) assessed as inhibition of fresh weed plant weight at 375 g/ha using pre-emergence treatment protocol
Type: functional

Row | Compound | inhibition at 375 g/ha [%]
8 | C#CCOc1cc(-n2nnc3c(cnn3CC=C)c2=O)c(F)cc1Cl | 13

Test system: Brassica rapa subsp. oleifera
Assay: Herbicidal activity against Brassica rapa subsp. oleifera assessed as inhibition of fresh weed plant weight at 187.5 g/ha using post-emergence treatment protocol
Type: functional
Outline: as §1

Row | Compound | inhibition at 187.5 g/ha [%]
9 | C#CCOc1cc(-n2nnc3c(cnn3CC=C)c2=O)c(F)cc1Cl | 0

Test system: Brassica rapa subsp. oleifera
Assay: Herbicidal activity against Brassica rapa subsp. oleifera assessed as inhibition of fresh weed plant weight at 187.5 g/ha using pre-emergence treatment protocol
Type: functional

Row | Compound | inhibition at 187.5 g/ha [%]
10 | C#CCOc1cc(-n2nnc3c(cnn3CC=C)c2=O)c(F)cc1Cl | 0

Test system: Amaranthus retroflexus
Assay: Herbicidal activity against Amaranthus retroflexus assessed as inhibition of fresh weed plant weight at 750 g/ha using post-emergence treatment protocol
Type: functional
Outline: as §1

Row | Compound | inhibition at 750 g/ha [%]
11 | C#CCOc1cc(-n2nnc3c(cnn3CC=C)c2=O)c(F)cc1Cl | 41.5

Test system: Brassica rapa subsp. oleifera
Assay: Herbicidal activity against Brassica rapa subsp. oleifera assessed as inhibition of fresh weed plant weight at 375 g/ha using post-emergence treatment protocol
Type: functional
Outline: as §1

Row | Compound | inhibition at 375 g/ha [%]
12 | C#CCOc1cc(-n2nnc3c(cnn3CC=C)c2=O)c(F)cc1Cl | 3.4

Test system: Amaranthus retroflexus
Assay: Herbicidal activity against Amaranthus retroflexus assessed as inhibition of fresh weed plant weight at 187.5 g/ha using post-emergence treatment protocol
Type: functional
Outline: as §1

Row | Compound | inhibition at 187.5 g/ha [%]
13 | C#CCOc1cc(-n2nnc3c(cnn3CC=C)c2=O)c(F)cc1Cl | 7.3

Test system: Brassica rapa subsp. oleifera
Assay: Herbicidal activity against Brassica rapa subsp. oleifera assessed as inhibition of fresh weed plant weight at 1500 g/ha using pre-emergence treatment protocol
Type: functional

Row | Compound | inhibition at 1500 g/ha [%]
14 | C#CCOc1cc(-n2nnc3c(cnn3CC=C)c2=O)c(F)cc1Cl | 7.4

Test system: Echinochloa crus-galli
Assay: Herbicidal activity against Echinochloa crus-galli (barnyard grass) assessed as inhibition of fresh weed plant weight at 187.5 g/ha using post-emergence treatment protocol
Type: functional
Outline: as §1

Row | Compound | inhibition at 187.5 g/ha [%]
15 | C#CCOc1cc(-n2nnc3c(cnn3CC=C)c2=O)c(F)cc1Cl | 7.3

Test system: Echinochloa crus-galli
Assay: Herbicidal activity against Echinochloa crus-galli (barnyard grass) assessed as inhibition of fresh weed plant weight at 750 g/ha using pre-emergence treatment protocol
Type: functional

Row | Compound | inhibition at 750 g/ha [%]
16 | C#CCOc1cc(-n2nnc3c(cnn3CC=C)c2=O)c(F)cc1Cl | 0

Test system: Amaranthus retroflexus
Assay: Herbicidal activity against Amaranthus retroflexus assessed as inhibition of fresh weed plant weight at 375 g/ha using post-emergence treatment protocol
Type: functional
Outline: as §1

Row | Compound | inhibition at 375 g/ha [%]
17 | C#CCOc1cc(-n2nnc3c(cnn3CC=C)c2=O)c(F)cc1Cl | 12.2

Test system: Echinochloa crus-galli
Assay: Herbicidal activity against Echinochloa crus-galli (barnyard grass) assessed as inhibition of fresh weed plant weight at 375 g/ha using pre-emergence treatment protocol
Type: functional
Outline: as §1

Row | Compound | inhibition at 375 g/ha [%]
18 | C#CCOc1cc(-n2nnc3c(cnn3CC=C)c2=O)c(F)cc1Cl | 0

Test system: Amaranthus retroflexus
Assay: Herbicidal activity against Amaranthus retroflexus assessed as inhibition of fresh weed plant weight at 1500 g/ha using post-emergence treatment protocol
Type: functional
Outline: as §1

Row | Compound | inhibition at 1500 g/ha [%]
19 | C#CCOc1cc(-n2nnc3c(cnn3CC=C)c2=O)c(F)cc1Cl | 88.6

Test system: Digitaria sanguinalis
Assay: Herbicidal activity against Digitaria sanguinalis (hairy crabgrass) assessed as inhibition of fresh weed plant weight at 1500 g/ha using pre-emergence treatment protocol
Type: functional

Row | Compound | inhibition at 1500 g/ha [%]
20 | C#CCOc1cc(-n2nnc3c(cnn3CC=C)c2=O)c(F)cc1Cl | 37.4

Test system: Digitaria sanguinalis
Assay: Herbicidal activity against Digitaria sanguinalis (hairy crabgrass) assessed as inhibition of fresh weed plant weight at 375 g/ha using post-emergence treatment protocol
Type: functional
Outline: as §1

Row | Compound | inhibition at 375 g/ha [%]
21 | C#CCOc1cc(-n2nnc3c(cnn3CC=C)c2=O)c(F)cc1Cl | 0

Test system: Amaranthus retroflexus
Assay: Herbicidal activity against Amaranthus retroflexus assessed as inhibition of fresh weed plant weight at 375 g/ha using pre-emergence treatment protocol
Type: functional

Row | Compound | inhibition at 375 g/ha [%]
22 | C#CCOc1cc(-n2nnc3c(cnn3CC=C)c2=O)c(F)cc1Cl | 27.9

Test system: Brassica rapa subsp. oleifera
Assay: Herbicidal activity against Brassica rapa subsp. oleifera assessed as inhibition of fresh weed plant weight at 1500 g/ha using post-emergence treatment protocol
Type: functional
Outline: as §1

Row | Compound | inhibition at 1500 g/ha [%]
23 | C#CCOc1cc(-n2nnc3c(cnn3CC=C)c2=O)c(F)cc1Cl | 18.5

Test system: Brassica rapa subsp. oleifera
Assay: Herbicidal activity against Brassica rapa subsp. oleifera assessed as inhibition of fresh weed plant weight at 750 g/ha using pre-emergence treatment protocol
Type: functional

Row | Compound | inhibition at 750 g/ha [%]
24 | C#CCOc1cc(-n2nnc3c(cnn3CC=C)c2=O)c(F)cc1Cl | 0

Test system: Echinochloa crus-galli
Assay: Herbicidal activity against Echinochloa crus-galli (barnyard grass) assessed as inhibition of fresh weed plant weight at 1500 g/ha using post-emergence treatment protocol
Type: functional
Outline: as §1

Row | Compound | inhibition at 1500 g/ha [%]
25 | C#CCOc1cc(-n2nnc3c(cnn3CC=C)c2=O)c(F)cc1Cl | 38.3

Test system: Digitaria sanguinalis
Assay: Herbicidal activity against Digitaria sanguinalis (hairy crabgrass) assessed as inhibition of fresh weed plant weight at 187.5 g/ha using post-emergence treatment protocol
Type: functional
Outline: as §1

Row | Compound | inhibition at 187.5 g/ha [%]
26 | C#CCOc1cc(-n2nnc3c(cnn3CC=C)c2=O)c(F)cc1Cl | 0

Test system: Digitaria sanguinalis
Assay: Herbicidal activity against Digitaria sanguinalis (hairy crabgrass) assessed as inhibition of fresh weed plant weight at 187.5 g/ha using pre-emergence treatment protocol
Type: functional

Row | Compound | inhibition at 187.5 g/ha [%]
27 | C#CCOc1cc(-n2nnc3c(cnn3CC=C)c2=O)c(F)cc1Cl | 6.5

Test system: Amaranthus retroflexus
Assay: Herbicidal activity against Amaranthus retroflexus assessed as inhibition of fresh weed plant weight at 750 g/ha using pre-emergence treatment protocol
Type: functional
Outline: as §1

Row | Compound | inhibition at 750 g/ha [%]
28 | C#CCOc1cc(-n2nnc3c(cnn3CC=C)c2=O)c(F)cc1Cl | 41

Test system: Echinochloa crus-galli
Assay: Herbicidal activity against Echinochloa crus-galli (barnyard grass) assessed as inhibition of fresh weed plant weight at 375 g/ha using post-emergence treatment protocol
Type: functional
Outline: as §1

Row | Compound | inhibition at 375 g/ha [%]
29 | C#CCOc1cc(-n2nnc3c(cnn3CC=C)c2=O)c(F)cc1Cl | 11.2

Test system: Echinochloa crus-galli
Assay: Herbicidal activity against Echinochloa crus-galli (barnyard grass) assessed as inhibition of fresh weed plant weight at 1500 g/ha using pre-emergence treatment protocol
Type: functional

Row | Compound | inhibition at 1500 g/ha [%]
30 | C#CCOc1cc(-n2nnc3c(cnn3CC=C)c2=O)c(F)cc1Cl | 0

Test system: Digitaria sanguinalis
Assay: Herbicidal activity against Digitaria sanguinalis (hairy crabgrass) assessed as inhibition of fresh weed plant weight at 750 g/ha using post-emergence treatment protocol
Type: functional
Outline: as §1

Row | Compound | inhibition at 750 g/ha [%]
31 | C#CCOc1cc(-n2nnc3c(cnn3CC=C)c2=O)c(F)cc1Cl | 19.4

Test system: Digitaria sanguinalis
Assay: Herbicidal activity against Digitaria sanguinalis (hairy crabgrass) assessed as inhibition of fresh weed plant weight at 750 g/ha using pre-emergence treatment protocol
Type: functional

Row | Compound | inhibition at 750 g/ha [%]
32 | C#CCOc1cc(-n2nnc3c(cnn3CC=C)c2=O)c(F)cc1Cl | 17.4
